# KCNQ1 inh = human KCNQ1 channel inhibition; CHO-K1 KCNQ1, FluxOR thallium flux fluorescence; active compounds read high; B-score at 10 µM; actives 1.3% (n = 310,000);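 active = compounds whose thallium flux B-score, printed positive for inhibition, exceeds three library SD while starting fluorescence stays within three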;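 note: channel opened by potassium depolarization with thallium stimulus after 20 min compound exposure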
# Target sequence (P51787 whole entry, looked up): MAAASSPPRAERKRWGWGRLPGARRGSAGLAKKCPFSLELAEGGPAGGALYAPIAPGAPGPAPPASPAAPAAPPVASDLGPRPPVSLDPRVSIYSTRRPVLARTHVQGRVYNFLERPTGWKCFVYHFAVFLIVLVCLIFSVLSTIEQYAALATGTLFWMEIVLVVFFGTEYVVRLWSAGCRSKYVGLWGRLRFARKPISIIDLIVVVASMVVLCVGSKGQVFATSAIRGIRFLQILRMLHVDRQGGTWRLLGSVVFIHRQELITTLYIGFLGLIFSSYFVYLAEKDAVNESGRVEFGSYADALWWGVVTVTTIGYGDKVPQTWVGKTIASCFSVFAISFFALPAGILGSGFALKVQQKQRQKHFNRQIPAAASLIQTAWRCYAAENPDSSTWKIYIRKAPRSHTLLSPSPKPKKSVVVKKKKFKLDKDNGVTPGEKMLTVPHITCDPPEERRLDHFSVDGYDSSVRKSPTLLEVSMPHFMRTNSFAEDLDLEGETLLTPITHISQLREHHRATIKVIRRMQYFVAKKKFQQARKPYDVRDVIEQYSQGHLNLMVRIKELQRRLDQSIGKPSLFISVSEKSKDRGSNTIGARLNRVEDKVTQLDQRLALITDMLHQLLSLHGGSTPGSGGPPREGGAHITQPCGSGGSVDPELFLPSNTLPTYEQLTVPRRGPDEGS
# KCNK3 block = human KCNK3 channel inhibition, primary screen; CHO-KCNK3 thallium flux, FluxOR fluorescence; active compounds read low; O14649; AID 602410; B-score at 10 µM; actives 0.84% (n = 340,000);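 active = B-score under library mean minus 4 SD, starting fluorescence ratio at most library mean plus 5 SD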;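 note: more negative B-score means stronger inhibition of thallium flux through KCNK3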
# hERG protect = shields human hERG channel from block by proarrhythmic agents; activation (rescue from dofetilide block), less the hit threshold, % at 10 µM; Q12809; CHO-hERG, FluxOR thallium flux, dofetilide IC70 present; AID 1511; actives 0.51% (n = 310,000);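 active = activation above the mean of controls blocked by dofetilide plus 5 SD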;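 note: thallium influx through hERG after potassium depolarization seen as dye fluorescence rise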
# KCNQ1 act = potentiators or activators of human KCNQ1 potassium channel; B-score at 10 µM; CHO-K1 KCNQ1, thallium flux FluxOR fluorescence; active compounds read high; P51787; actives 0.35% (n = 310,000); AID 2648;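 active = fluorescence ratio B-score, a plate-corrected score, at least three library SD, with initial intensity B-score within 5 SD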
#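 System: Stable KCNQ1 CHO-K1 line | Incubation: 90 min dye loading and 20 min compound exposure, both at room temperature | Measure: Ratio B score | Medium: Assay buffer for compound exposure, DMSO matched across wells | Compound dosing: Single-concentration screen | Probe or stimulus: K+/Tl+ depolarizing stimulus | Measured by: Kinetic FluxOR fluorescence, 10 s baseline plus 110 s post-stimulus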
# KCNK9 block = blocks the human KCNK9 two-pore domain potassium channel. Q9NPC2. HEK293 KCNK9, FluxOR thallium flux fluorescence; active compounds read low. actives 1.2% (n = 310,000). B-score at 10 µM;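 active = ratio B-score over 3 SD below the library mean, with starting fluorescence within 5 SD of its mean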;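 note: negative B-score means less thallium flux so channel inhibition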
# * marks the source's active call; other numbers are inactive results; i = inactive; . = no result given. Only some compounds are listed: those with a hit (about 3.1% of all), similar ones and a draw of the others.
SMILES,KCNQ1 inh,KCNK3 block,hERG protect,KCNQ1 act,KCNK9 block
CCOC(=O)c1sc(NC(=O)c2ccccc2)cc1C,i,i,-9.3,i,i
CCOc1ccc(NC(=S)NC(=O)c2ccco2)cc1,i,i,6.1*,12*,i
CC(/C=C1\SC(=S)N(NC(=O)c2ccccc2C)C1=O)=C\c1ccccc1,i,i,-9.0,i,i
CSc1ccccc1OCc1cc(C(=O)N(C)Cc2ccncn2)no1,i,i,-3.1,i,i
Cc1ccnc(NCc2ccc(Br)cc2)c1,i,i,-3.3,i,i
Cc1cccn2c(=O)c3cc(C(=O)NC4CCCC4)c(=N)n(Cc4ccc(F)cc4)c3nc12,i,i,-18.6,i,i
Cc1ccc(NC(=S)NCc2cccs2)cc1,i,i,-6.5,i,i
Cc1nn(-c2ccccc2)c(N2CCCC2)c1/C=N/NC(=O)c1cc2ccccc2cc1O,11*,i,-26.4,i,i
Cc1ccc(NC(=S)Nc2ccc(OC(F)F)c(Cl)c2)cc1Cl,i,i,-13.6,i,i
O=C(NCC(c1ccco1)N1CCc2ccccc2C1)c1ccc(Cl)c([N+](=O)[O-])c1 (stereo not drawn),6*,i,-13.4,i,i
COc1cccc(C(=O)NNC(=O)c2ccc3ccccc3c2)c1,.,i,.,.,.
S=C(NCCc1ccccc1)N1CCc2ccccc2C1,i,i,-12.3,i,i
CCOC(=O)CSc1cc(CSc2ccccc2)nc(-c2ccccc2)n1,i,i,-7.9,i,-6.67*
CCOC(=O)c1cc(NC(=O)Cc2ccc(S(=O)(=O)N3CCOCC3)s2)cc(C(=O)OCC)c1,7*,i,-16.5,i,i
CC(C)S(=O)(=O)C1=NSC2=NC(=O)/C(=C\c3ccc(OC(=O)c4ccco4)cc3)C(=N)N21,i,i,-24.5,i,i
Cc1ccc2c(c1)c(-c1ccccc1)nc1nnnn12,i,i,6.0*,i,i
O=C(CC(c1ccccc1)c1ccccc1O)NCc1ccccc1Cl (stereo not drawn),i,i,-9.6,i,-7.55*
CCOC(=O)c1c(C)oc2c(F)c(F)c(F)c(F)c2c1=O,7*,i,-23.0,i,i
COc1ccc(C[C@H]2CN3C(=NC[C@@H]3Cc3ccccc3)N2CCNC(=O)c2ccc(C)c(Br)c2)cc1,9*,i,-22.6,i,i
N#Cc1ccsc1NC(=O)CN1CCN(c2ccccc2)CC1,i,i,8.6*,i,i
COC(=O)c1c(C)nc(C)c(C(=O)OC)c1-c1cccs1,i,i,8.1*,i,i
O=C(C1CCCN(S(=O)(=O)c2ccc(Br)cc2)C1)N1CCN(Cc2ccccc2)CC1 (stereo not drawn),i,i,-3.6,i,i
C=CCOC(=O)C1=C(C)NC(C)=C(C(=O)OCC=C)C1c1cn(-c2ccccc2)nc1-c1ccco1,i,i,-4.6,i,i
Cc1cc2nc(-c3ccc(SCc4ccccc4C#N)nc3)[nH]c2cc1C,7*,i,-0.5,i,i
O=C(CSc1ccncc1)Nc1ccc2ccccc2c1,i,i,-9.2,i,i
SMILES,KCNQ1 inh,KCNK3 block,hERG protect,KCNQ1 act,KCNK9 block
CNS(=O)(=O)c1ccc(NS(=O)(=O)c2ccccc2F)cc1,i,i,-3.2,i,i
CN(C)S(=O)(=O)c1ccc(N2CCCC2)c(C(=O)Nc2ccccc2N2CCOCC2)c1,.,i,.,.,.
CCNC(=O)COC(=O)CNC(=O)c1cc(Cl)cc([N+](=O)[O-])c1,i,i,-8.0,i,i
COc1ccc2nc(/N=C/c3c(C)[nH]n(-c4ccc(C)cc4)c3=O)sc2c1,i,i,10.2*,39*,i
O=C(O)CCc1ccc(-c2ccc(Cl)cc2)n1NC(=O)c1ccc(O)cc1,i,i,-4.2,i,i
COc1ccc(-n2c(CCC(=O)O)ccc2-c2ccc(F)cc2)c(OC)c1,i,i,-4.8,i,i
O=C(NNC(=O)c1ccccc1O)c1ccc(Cl)cc1,i,i,-13.8,i,i
COc1ccc(-c2nc(-c3cccs3)c(-c3cccs3)[nH]2)cc1OC,7*,i,-12.4,i,i
Cc1ccccc1N(C(=O)CNC(=O)c1ccco1)C(C(=O)NC1CCCC1)c1ccncc1 (stereo not drawn),i,i,-10.8,i,i
CCN(CC)CCNC(=O)c1ccc(NC(=O)c2cn(-c3ccccc3)nc2-c2cccs2)cc1,7*,i,-27.6,i,i
O=C(NCCCNC(=O)c1ccc(-c2cccc(Cl)c2)o1)c1cnccn1,i,i,-4.9,i,i
Cc1[nH]n(-c2ccccc2)c(=O)c1C(c1ccccc1[N+](=O)[O-])C(C#N)C#N (stereo not drawn),i,i,-8.9,i,i
Cc1oc(/N=C/c2ccc(F)cc2)c(C#N)c1C,i,i,7.7*,i,i
COc1ccc(O[C@@H]2O[C@H](COC(C)=O)[C@@H](OC(C)=O)[C@H](OC(C)=O)[C@H]2NC(C)=O)cc1,i,i,-2.0,i,i
CCN(CC)c1nc(OCCNC(=O)Nc2ccccc2)nc(N(CC)CC)n1,10*,i,-11.0,i,-7.94*
Oc1ccc(Oc2ccc(Oc3ccc(O)cc3)cc2)cc1,13*,i,-8.7,i,-6.91*
CCOc1ccc(NC(=S)NC2CC3CCC(C2)N3Cc2ccco2)cc1 (stereo not drawn),i,i,-18.4,i,-7.18*
CCOC(=O)CSc1nnc2n(C3CCCCC3)c(=O)c3c4c(sc3n12)CCCC4,i,i,-8.2,i,i
CCC(NC(=O)C1(C)CC1(Br)Br)c1ccc(C)cc1 (stereo not drawn),i,i,-9.6,i,i
N#CC1=C(N)NC(SCC(=O)c2ccccc2)=C(C#N)C12CCCC2,i,i,-13.9,i,i
CC(C)OC(=O)CN1C(=O)S/C(=C/c2ccc(N3CCCCC3)o2)C1=O,i,i,0.2,i,-7.83*
OC(CNCC(c1ccc(Cl)cc1Cl)c1c[nH]c2ccccc12)c1ccccc1 (stereo not drawn),i,i,39.9*,i,i
Cc1ccccc1Cn1ccc(NC(=O)c2cnn3c(C(F)(F)F)cc(-c4ccco4)nc23)n1,i,i,-15.4,i,-7.57*
CC(/C=C1\SC(=S)N(c2ccc(C(=O)O)cc2)C1=O)=C\c1ccccc1,i,i,5.1*,i,i
Cc1cccc(OCc2nnc(SCC(=O)NC3CCCCC3)n2C)c1,i,i,-3.6,i,i
COc1ccc(-c2nn(-c3ccccc3)cc2/C=C/C(=O)N(C)CC(=O)Nc2cccc(F)c2)cc1OC,.,-10.4*,.,.,.
